Screens (PubChem)
TRPML3 ag = human TRPML3 channel agonists, primary screen, cell-based, HEK293 TRPML3-YFP, Fluo-8 calcium fluorescence, 3 µM; 100% = the carbachol control signal; actives 0.29% (n = 220,000); activation, % at 3 µM; Mucolipin-3 (Homo sapiens), Q8TDD5;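 active = activation above its plate's cutoff, the mean activation of the plate's test wells plus 3 SD, cut at about 12% in these data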
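Test system: HEK293 cells stably carrying human TRPML3-YFP; Doses: single dose, 3 µM final nominal compound, 0.3% DMSO final; Schedule: dye loading 1 h 37 °C then 30 min ambient, 125 s read; Technique: Fluo-8 calcium fluorescence; Benchmarks: high control carbachol 87 µM, low control DMSO.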
zfTRPN1 agonist = zebrafish TRPN1 channel agonists, primary screen, cell-based, HEK293, calcium fluorescence | transient receptor potential cation channel N1 (TRPN1/NompC), Danio rerio | HEK293 zebrafish TRPN1-YFP, Fluo-8 calcium fluorescence; 100% = response to 87 µM carbachol | actives 0.18% (n = 220,000) | AID 1424, 2008 | activation, % at 3 µM;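 active = activation above its plate's cutoff, the mean activation of test wells on that plate plus 3 SD, cut at about 19% in these data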
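Material: zebrafish TRPN1-YFP in HEK293 cells; Doses: single test compound dose, 3 µM nominal, 0.3% DMSO; Timing: dye loading 1 h at 37 °C, then 30 min room temperature; Technique: intracellular calcium fluorescence with Fluo-8; Benchmarks: high carbachol 87 µM, low DMSO alone.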
CRFR2-BP ag = agonists of CRF-BP/CRF-R2 complex, primary screen, cell-based, HEK293, calcium dye fluorescence, uHTS. actives 0.46% (n = 350,000). activation, % at 13.2 µM. calcium dye fluorescence (FLIPR); percent of saturating CRF peptide response. CRF-binding protein / CRF receptor 2 complex (human);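 active = activation of at least 50%, plus an integration ratio under a set limit after plate pattern correction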
OXTR potentiate = human OXTR potentiators, primary screen, fluorescence, CHO-OTR cells, Fluo-8 calcium. AID 2445, 2010. Fluo-8 calcium fluorescence, potentiator mode; 0% = oxytocin EC15, 100% = EC100. Oxytocin receptor (Homo sapiens), P30559. actives 0.061% (n = 320,000). activation, % at 3 µM;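 active = activation above that plate's cutoff, the mean activation of tested compounds plus 3 SD, cut at about 6.6% in these data, passing the limit was not always enough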
Target sequence (P30559 whole entry, looked up): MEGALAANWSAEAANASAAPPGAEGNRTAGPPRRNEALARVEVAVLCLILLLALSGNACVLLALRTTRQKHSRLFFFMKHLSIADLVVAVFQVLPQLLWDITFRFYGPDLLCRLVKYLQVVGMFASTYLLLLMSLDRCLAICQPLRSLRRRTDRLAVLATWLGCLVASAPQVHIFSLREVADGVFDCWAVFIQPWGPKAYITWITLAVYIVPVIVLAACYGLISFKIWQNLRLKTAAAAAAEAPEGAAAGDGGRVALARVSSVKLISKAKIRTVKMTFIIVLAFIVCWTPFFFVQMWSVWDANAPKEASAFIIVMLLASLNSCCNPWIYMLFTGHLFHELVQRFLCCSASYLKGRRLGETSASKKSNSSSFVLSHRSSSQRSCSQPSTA
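Assay system: CHO cell line stably expressing human OTR | Also added: Oxytocin at about EC15, sub-maximal agonist stimulus | Times: Compound 6 min at room temperature before oxytocin, 100 s read | Measured by: Fluo-8 intracellular calcium fluorescence, ex 470-495, em 515-575 nm | Controls: EC15 oxytocin alone as 0%, 75 nM oxytocin as 100%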
V1R ag counter = agonists of human V1a receptor, primary screen, counter-screen for OXTR agonist project, fluorescence, CHO-V1R cells; activation, % at 3 µM; actives 0.25% (n = 320,000); Fluo-8 calcium fluorescence, agonist mode; 0% DMSO, 100% 3 nM vasopressin; AID 2797, 2010; Vasopressin V1a receptor (Homo sapiens), P37288;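 active = activation above the mean activation of all tested compounds plus 3 SD, per screening run, cut at about 20% in these data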;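 also: signal is peak over basal fluorescence ratio across a 100 second FLIPR read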
OXTR ag = human OXTR agonists, primary screen, fluorescence, CHO-OTR cells, Fluo-8 calcium; Oxytocin receptor (Homo sapiens), P30559; Fluo-8 calcium fluorescence; normalized: DMSO 0%, oxytocin 100%; activation, % at 3 µM; actives 0.32% (n = 320,000); AID 2435, 2010;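 active = activation above the mean of all tested compounds plus 3 SD, cutoff set per screening run, cut at about 20% in these data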;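 also: peak over basal fluorescence ratio from a 100 s FLIPR kinetic read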
Hits are given with their value; i = inactive; nt = no result shown. Sampled rows, rich in hits. Any-hit rate of the full collection: about 0.83%.

SMILES | TRPML3 ag | zfTRPN1 agonist | CRFR2-BP ag | OXTR potentiate | V1R ag counter | OXTR ag
COc1ccc(C(=O)c2sc3nc(-c4ccccc4)ccc3c2N)cc1OC | i | i | 52 | i | i | i
CCN(CC)c1ccc(/C=C(/C#N)C(=O)NC(C)C)o1 | i | i | i | i | i | i
N#CC1=C(N)OC2=C(CC/C2=C\c2ccccc2)C1c1ccccc1 (configuration not stated) | i | i | 300 | i | 26 | 28
O=C(Cc1cccs1)N(Cc1ccco1)C1(C(=O)NC2CCCCC2)CCCCC1 | i | i | i | i | i | i
COc1ccc(CC(=O)NC(=S)Nc2ccc(S(N)(=O)=O)cc2)cc1 | i | i | i | i | 24 | 25
Cc1cc(NC(=O)CSc2nnc(CNC(=O)c3ccccc3)o2)no1 | nt | nt | i | i | i | i
COc1ccc(S(=O)(=O)N2CCOCC2)cc1Br | i | i | i | i | i | i
Cc1nc(-c2ccc(F)cc2)c(CC(=O)N2CCN(S(=O)(=O)c3cccc([N+](=O)[O-])c3)CC2)s1 | nt | nt | i | nt | nt | nt
N#C/C(=C/c1ccc(N2CCCCC2)o1)C(=O)Nc1ccc(Cl)cc1 | 39 | 28 | 155 | i | 225 | 197
Nc1ccc2nc3c(=O)n(CCc4ccccc4)c(=O)[nH]c3nc2c1 | 23 | 91 | 195 | i | 69 | 96
CCN(CC)c1ccc(/C=C/c2cc(-c3ccccc3)c3ccccc3n2)cc1 | i | i | 67 | i | i | i
Cc1ccc(-c2nc3c(Cl)cc(Cl)cc3c(=O)n2O)cc1 | nt | nt | 66 | i | 66 | 23
CCOC(=O)c1csc(NC(=O)CN2CCCCC2)n1 | nt | nt | i | i | i | i
O=C(OCCN1C(=O)c2cccc3c(N4CCOCC4)ccc(c23)C1=O)c1ccc(Cl)cc1 | i | i | 366 | i | i | i
N#C/C(=C/c1ccc(N2CCCCC2)o1)C(=O)Nc1ccc2ccccc2c1 | 22 | 40 | 207 | nt | nt | nt
CC(C)C(NC(=O)c1ccc2c(c1)OCO2)C(=O)N/N=C/c1cccs1 (configuration not stated) | i | i | i | i | i | i
N#C/C(=C\c1coc2ccccc2c1=O)C(N)=S | i | i | i | i | i | i
CCn1ccnc1C(O)(c1ccccc1)c1ccccc1 | nt | nt | i | i | i | i
COc1ccccc1Nc1ncnc2c1c(C)c(C)n2CCO | nt | nt | i | nt | nt | nt
O=C(CN1C(=O)NC2(CCOc3ccccc32)C1=O)NCCc1ccc(F)cc1 (configuration not stated) | nt | nt | i | i | i | i
CCn1ncc(C2=NOC(C(=O)Nc3cnn(C45CC6CC(CC(C6)C4)C5)c3)C2)c1C (configuration not stated) | i | i | i | i | 25 | 35
N#Cc1ccc(CC(=O)c2ccccc2)[nH]c1=O | nt | nt | 58 | nt | nt | nt
C=CCN1C(=O)C(CC(=O)O)SC1=Nc1ccc(C(=O)O)cc1 (configuration not stated) | i | i | i | i | i | i
O=C(COc1ccccc1/C=C\c1nc(O)c([N+](=O)[O-])c(=O)[nH]1)Nc1ccccc1 | 138 | 321 | i | nt | nt | nt
Cc1c(Cl)cc(C(C)C)c(O)c1CN1CCOCC1 | nt | nt | i | nt | nt | nt
CCn1c(CC(=O)Nc2ccc(F)cc2)nnc1SCC(=O)Nc1nncs1 | nt | nt | i | i | i | i
CC(C)(C)C(=O)NC(=S)NNC(=O)c1ccc(Cl)cc1Cl | 103 | 171 | 129 | i | 122 | 98
